Source: ChEMBL document CHEMBL1155904, “Synthesis and evaluation of heteroaryl-ketone derivatives as a novel class of VEGFR-2 inhibitors” (Bioorg Med Chem Lett, 2008)

Key:
Type in all cases: ADME, organism-based
Details in all cases: read-out: Drug uptake
[1] = Plasma concentration in mouse at 30 mg/kg, po after 1 hr; design: dose 30 mg/kg, route oral
[2] = Plasma concentration in mouse at 30 mg/kg, ip after 1 hr; design: dose 30 mg/kg, route intraperitoneal
Outline: (§1)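 Mice dosed intraperitoneally at 30 mg/kg in a vehicle of 5% ethanol, 5% Tween-80, 5% PEG400 and 85% PBS. Plasma drug concentration measured at set times after injection.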

[3] = Plasma concentration in mouse at 30 mg/kg, ip after 4 hrs; design: dose 30 mg/kg, route intraperitoneal; outline: as §1

Q: For `O=C(c1ccccc1NCc1ccc2ncccc2c1)c1n[nH]c2ccccc12`, which concentration at 1 h [1] is on record?
A: 1800 nM

Q: What about the concentration at 1 h [2] of the same molecule?
A: 2400 nM

Q: Which results are given for `Cc1ccc2c(c1)c(C(=O)c1ccccc1NCc1ccc3ncccc3c1)cn2C`?
A: concentration at 1 h [1]: 1800 nM; concentration at 1 h [2]: 2900 nM; concentration at 4 h [3]: 1100 nM
